# Measured values taken from ChEMBL document CHEMBL4732114, “Design and structural optimization of novel 2H-benzo[h]chromene derivatives that target AcrB and reverse bacterial multidrug resistance” (Eur J Med Chem, 2021).
# Active and inactive are the calls of the source. The calls are words filed in the database; no cut-off is given here.
# Legend:
# [1] = target: T1, Multidrug efflux pump subunit AcrB (Escherichia coli (strain K12)) (UniProt P31224); experiment: Inhibition of AcrB in multidrug-resistant Escherichia coli BW25113 assessed as potentiation of levofloxacin-induced antibacterial activity by measuring levofloxacin MIC at 128 ug/ml by checkerboard titration method (reference value: 0.06 ug/ml); conditions: dose 128.0 µg/ml
# T1 sequence (whole entry): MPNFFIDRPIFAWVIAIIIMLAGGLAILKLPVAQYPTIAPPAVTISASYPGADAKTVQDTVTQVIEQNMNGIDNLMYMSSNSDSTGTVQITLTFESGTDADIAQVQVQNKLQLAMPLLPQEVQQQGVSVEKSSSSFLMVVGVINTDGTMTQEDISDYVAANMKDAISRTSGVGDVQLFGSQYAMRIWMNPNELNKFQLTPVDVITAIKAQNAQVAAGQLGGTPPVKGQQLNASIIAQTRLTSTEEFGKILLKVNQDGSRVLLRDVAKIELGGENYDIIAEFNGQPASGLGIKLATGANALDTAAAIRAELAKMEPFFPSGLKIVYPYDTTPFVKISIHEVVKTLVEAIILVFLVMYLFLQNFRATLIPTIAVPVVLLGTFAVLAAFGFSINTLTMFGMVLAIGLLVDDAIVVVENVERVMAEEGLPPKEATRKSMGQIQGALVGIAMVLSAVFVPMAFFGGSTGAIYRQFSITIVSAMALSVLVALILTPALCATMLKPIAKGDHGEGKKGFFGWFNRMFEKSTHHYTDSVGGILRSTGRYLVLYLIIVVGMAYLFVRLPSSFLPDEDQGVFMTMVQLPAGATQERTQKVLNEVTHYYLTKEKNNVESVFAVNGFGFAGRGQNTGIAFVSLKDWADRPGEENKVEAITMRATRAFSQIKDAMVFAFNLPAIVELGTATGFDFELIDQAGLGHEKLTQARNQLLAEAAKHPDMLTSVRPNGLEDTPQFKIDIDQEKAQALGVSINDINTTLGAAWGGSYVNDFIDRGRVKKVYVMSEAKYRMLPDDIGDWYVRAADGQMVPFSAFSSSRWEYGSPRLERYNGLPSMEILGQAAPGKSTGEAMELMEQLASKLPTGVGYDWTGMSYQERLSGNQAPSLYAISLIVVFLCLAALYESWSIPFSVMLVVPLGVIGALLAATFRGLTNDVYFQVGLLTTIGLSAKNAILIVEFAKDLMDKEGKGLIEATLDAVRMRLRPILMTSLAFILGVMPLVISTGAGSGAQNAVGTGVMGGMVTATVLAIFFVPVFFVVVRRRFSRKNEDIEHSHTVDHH
# [2] = target: T1, Multidrug efflux pump subunit AcrB (Escherichia coli (strain K12)); experiment: Inhibition of AcrB in multidrug-resistant Escherichia coli BW25113 assessed as potentiation of levofloxacin-induced antibacterial activity by measuring levofloxacin MIC at 32 ug/ml by checkerboard titration method (reference value: 0.06 ug/ml); conditions: dose 32.0 µg/ml
# [3] = target: T1, Multidrug efflux pump subunit AcrB (Escherichia coli (strain K12)); experiment: Inhibition of AcrB in multidrug-resistant Escherichia coli BW25113 assessed as potentiation of chloramphenicol-induced antibacterial activity by measuring chloramphenicol MIC at 16 ug/ml by checkerboard titration method (reference value: 8 ug/ml); conditions: dose 16.0 µg/ml
# [4] = Toxicity in multidrug-resistant Escherichia coli BW25113 harboring AcrB deletion mutant assessed as growth inhibition by two-fold broth dilution method
# [5] = target: T1, Multidrug efflux pump subunit AcrB (Escherichia coli (strain K12)); experiment: Inhibition of AcrB in multidrug-resistant Escherichia coli BW25113 assessed as potentiation of tetraphenylphosphonium-induced antibacterial activity by measuring tetraphenylphosphonium MIC at 16 ug/ml by checkerboard titration method (reference value: 1024 ug/ml); conditions: dose 16.0 µg/ml
# [6] = target: T1, Multidrug efflux pump subunit AcrB (Escherichia coli (strain K12)); experiment: Inhibition of AcrB in multidrug-resistant Escherichia coli BW25113 assessed as potentiation of chloramphenicol-induced antibacterial activity by measuring chloramphenicol MIC at 64 ug/ml by checkerboard titration method (reference value: 8 ug/ml); conditions: dose 64.0 µg/ml
# [7] = target: T1, Multidrug efflux pump subunit AcrB (Escherichia coli (strain K12)); experiment: Inhibition of AcrB in multidrug-resistant Escherichia coli BW25113 assessed as potentiation of chloramphenicol-induced antibacterial activity by measuring chloramphenicol MIC at 32 ug/ml by checkerboard titration method (reference value: 8 ug/ml); conditions: dose 32.0 µg/ml
# [8] = target: T1, Multidrug efflux pump subunit AcrB (Escherichia coli (strain K12)); experiment: Inhibition of AcrB in multidrug-resistant Escherichia coli BW25113 assessed as potentiation of erythromycin-induced antibacterial activity by measuring erythromycin MIC at 8 ug/ml by checkerboard titration method (reference value: 64 ug/ml); conditions: dose 8.0 µg/ml
# [9] = target: T1, Multidrug efflux pump subunit AcrB (Escherichia coli (strain K12)); experiment: Inhibition of AcrB in multidrug-resistant Escherichia coli BW25113 assessed as potentiation of tetraphenylphosphonium-induced antibacterial activity by measuring tetraphenylphosphonium MIC at 32 ug/ml by checkerboard titration method (reference value: 1024 ug/ml); conditions: dose 32.0 µg/ml
# [10] = Toxicity in multidrug-resistant Escherichia coli BW25113 assessed as growth inhibition by two-fold broth dilution method
# [11] = target: T1, Multidrug efflux pump subunit AcrB (Escherichia coli (strain K12)); conditions: Escherichia coli BW25113; dose 128.0 µg/ml
# [12] = target: T1, Multidrug efflux pump subunit AcrB (Escherichia coli (strain K12)); experiment: Inhibition of AcrB in Escherichia coli BW25113 assessed as reduction in glucose-induced nile red efflux at 100 uM preincubated for 15 mins followed by nile red addition and incubated for 3 hrs in shaker in presence of CCCP by fluorimetric analysis; conditions: time 3.25 hrs
# Summary of the method: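 Wild-type and AcrB-deleted cells were preloaded with Nile Red, with or without compound. Fluorescence was recorded, and efflux was triggered at 100 s with 0.2% glucose. Traces were compared with the deletion-strain level. Triplicate experiments used different cell batches.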
# [13] = target: T1, Multidrug efflux pump subunit AcrB (Escherichia coli (strain K12)); experiment: Inhibition of AcrB in multidrug-resistant Escherichia coli BW25113 assessed as potentiation of levofloxacin-induced antibacterial activity by measuring levofloxacin MIC at 8 ug/ml by checkerboard titration method (reference value: 0.06 ug/ml); conditions: dose 8.0 µg/ml
# [14] = target: T1, Multidrug efflux pump subunit AcrB (Escherichia coli (strain K12)); conditions: Escherichia coli BW25113; dose 8.0 µg/ml
# [15] = target: T1, Multidrug efflux pump subunit AcrB (Escherichia coli (strain K12)); experiment: Inhibition of AcrB in multidrug-resistant Escherichia coli BW25113 assessed as potentiation of chloramphenicol-induced antibacterial activity by measuring chloramphenicol MIC at 8 ug/ml by checkerboard titration method (reference value: 8 ug/ml); conditions: dose 8.0 µg/ml
# [16] = target: T1, Multidrug efflux pump subunit AcrB (Escherichia coli (strain K12)); conditions: Escherichia coli BW25113; dose 32.0 µg/ml
# [17] = tested on: Cell membrane; experiment: Induction of outer membrane permeabilization in wild type Escherichia coli BW25113 assessed as increase in nitrocefin hydrolysis at 128 ug/ml in presence of CCCP by spectroscopic analysis; conditions: dose 128 µg/ml
# Summary of the method: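 Intact E. coli were treated with 10 μM CCCP to block nitrocefin efflux, then given compound, nothing, or polymyxin B as permeabilizer control. Nitrocefin was added, and hydrolysis by periplasmic β-lactamase was followed as the rise in absorbance at 490 nm. Duplicate experiments were run on different days.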
Structure (SMILES),MIC [1],MIC [2],MIC [3],MIC [4],MIC [5],MIC [6],MIC [7],MIC [8],MIC [9],MIC [10],MIC [11],inhibition [12],MIC [13],MIC [14],MIC [15],MIC [16],Activity [17]
Cc1ccccc1COc1cccc2c3c(c(-c4nnco4)cc12)CCC(C)(C)O3,0.06 µg/mL,0.06 µg/mL,8 µg/mL,> 128 µg/mL,512 µg/mL,8 µg/mL,8 µg/mL,64 µg/mL,512 µg/mL,> 512 µg/mL,16 µg/mL,Active,0.06 µg/mL,16 µg/mL,8 µg/mL,16 µg/mL,
CC1(C)CCc2c(C(=O)N3CCOCC3)cc3c(OCc4ccc(C(F)(F)F)cc4)cccc3c2O1,0.06 µg/mL,0.06 µg/mL,8 µg/mL,> 128 µg/mL,512 µg/mL,8 µg/mL,8 µg/mL,64 µg/mL,512 µg/mL,> 512 µg/mL,16 µg/mL,,0.06 µg/mL,16 µg/mL,8 µg/mL,16 µg/mL,Not Active
CC1(C)CCc2c(-c3nnco3)cc3c(OCc4ccc(C#N)cc4)cccc3c2O1,0.06 µg/mL,0.06 µg/mL,4 µg/mL,> 128 µg/mL,1020 µg/mL,4 µg/mL,4 µg/mL,64 µg/mL,1020 µg/mL,> 512 µg/mL,16 µg/mL,,0.06 µg/mL,16 µg/mL,8 µg/mL,16 µg/mL,Not Active
CC1(C)CC(=O)c2ccc(OCC(=O)Nc3ccc(C#N)c(C(F)(F)F)c3)cc2O1,,0.06 µg/mL,8 µg/mL,> 128 µg/mL,1020 µg/mL,4 µg/mL,8 µg/mL,64 µg/mL,512 µg/mL,> 512 µg/mL,16 µg/mL,,0.06 µg/mL,16 µg/mL,8 µg/mL,16 µg/mL,
CNC(=O)c1ccc(COc2cccc3c4c(c(Cn5cnnn5)cc23)CCC(C)(C)O4)cc1,0.06 µg/mL,0.06 µg/mL,8 µg/mL,> 128 µg/mL,1020 µg/mL,4 µg/mL,8 µg/mL,64 µg/mL,1020 µg/mL,> 512 µg/mL,16 µg/mL,,0.06 µg/mL,16 µg/mL,8 µg/mL,16 µg/mL,
COc1cccc(COc2cccc3c4c(c(-c5nnco5)cc23)CCC(C)(C)O4)c1,0.06 µg/mL,0.06 µg/mL,8 µg/mL,> 128 µg/mL,1020 µg/mL,8 µg/mL,8 µg/mL,64 µg/mL,1020 µg/mL,> 512 µg/mL,16 µg/mL,,0.06 µg/mL,16 µg/mL,8 µg/mL,16 µg/mL,Not Active
CC1(C)CCc2c(-c3nnco3)cc3c(OCc4ccc([N+](=O)[O-])cc4)cccc3c2O1,0.06 µg/mL,0.06 µg/mL,8 µg/mL,> 128 µg/mL,1020 µg/mL,8 µg/mL,8 µg/mL,64 µg/mL,1020 µg/mL,> 512 µg/mL,16 µg/mL,Active,0.06 µg/mL,16 µg/mL,8 µg/mL,16 µg/mL,
C=CC(=O)Nc1ccc(COc2cccc3c4c(c(Cn5cnnn5)cc23)CCC(C)(C)O4)cc1,0.06 µg/mL,0.06 µg/mL,8 µg/mL,> 128 µg/mL,1020 µg/mL,4 µg/mL,4 µg/mL,64 µg/mL,1020 µg/mL,> 512 µg/mL,16 µg/mL,,0.06 µg/mL,16 µg/mL,8 µg/mL,16 µg/mL,
CC1(C)CCc2c(Cn3cnnn3)cc3c(OCc4ccccc4)cccc3c2O1,0.03 µg/mL,0.06 µg/mL,8 µg/mL,> 128 µg/mL,1020 µg/mL,4 µg/mL,8 µg/mL,64 µg/mL,1020 µg/mL,> 512 µg/mL,16 µg/mL,Active,0.06 µg/mL,16 µg/mL,8 µg/mL,16 µg/mL,
CC1(C)CC(=O)c2ccc(OCCNC3CCCC3)cc2O1,0.03 µg/mL,0.03 µg/mL,8 µg/mL,> 128 µg/mL,512 µg/mL,8 µg/mL,8 µg/mL,64 µg/mL,512 µg/mL,> 512 µg/mL,16 µg/mL,,0.06 µg/mL,16 µg/mL,8 µg/mL,16 µg/mL,Not Active
CC1CN(C(=O)c2cc3c(OCc4c(Cl)cccc4Cl)cccc3c3c2CCC(C)(C)O3)CC(C)O1 (stereo unspecified),0.03 µg/mL,0.03 µg/mL,8 µg/mL,,1020 µg/mL,8 µg/mL,8 µg/mL,64 µg/mL,1020 µg/mL,,16 µg/mL,Active,0.03 µg/mL,16 µg/mL,8 µg/mL,16 µg/mL,
COc1cccc(COc2cccc3c4c(c(C(=O)N5CCOCC5)cc23)CCC(C)(C)O4)c1,0.06 µg/mL,0.06 µg/mL,4 µg/mL,> 128 µg/mL,512 µg/mL,4 µg/mL,4 µg/mL,64 µg/mL,512 µg/mL,> 512 µg/mL,16 µg/mL,,0.06 µg/mL,16 µg/mL,4 µg/mL,16 µg/mL,Not Active
